Test results as given in ChEMBL document CHEMBL1155605, “Effect of lichen metabolites on thylakoid electron transport and photophosphorylation in isolated spinach chloroplasts” (J Nat Prod, 2000).
pIC50: −log10 of the molar value. Calls of active or inactive are those of the source. The rule behind the calls is not given here.

Legend:
Echinochloa crus-galli [1] = assay: Phytogrowth-inhibitory activity against Echinochloa crusgalli assessed as inhibition of seedling growth; type: functional, organism-based
In short: (§1)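 Petri-dish seed assay at 28 °C, run at 1, 10, 100 and 1000 µg/mL with 2,4-D as positive control. Data analysed by ANOVA (p<0.05). IC50 in molar units obtained by Probit analysis of percent radicle growth inhibition.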

[2] = test system: Amaranthus hypochondriacus; assay: Phytogrowth-inhibitory activity against Amaranthus hypochondriacus assessed as inhibition of seedling germination; type: functional, organism-based
Echinochloa crus-galli [3] = assay: Phytogrowth-inhibitory activity against Echinochloa crusgalli assessed as inhibition of seedling germination; type: functional, organism-based
[4] = test system: Amaranthus hypochondriacus; assay: Phytogrowth-inhibitory activity against Amaranthus hypochondriacus assessed as inhibition of seedling growth; type: functional, organism-based; in short: as §1
Spinacia oleracea [5] = assay: Effect on uncoupled photosystem 2 of spinach leaves chloroplast assessed as inhibition of electron transport from water to 2,6-dichlorophenol indophenol at 150 uM relative to control
In short: (§2)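 Uncoupled PSII as DCPIP-supported O2 evolution, monitored polarographically with a Clark electrode. Spinach thylakoids in 100 mM sorbitol, 5 mM MgCl2, 10 mM KCl, 15 mM tricine pH 8.0 and 0.5 mM KCN. Ferricyanide 300 µM replaces MV; 1 µM DBMIB, 100 µM DCPIP and 6 mM NH4Cl added. Illumination 2 min through 1% CuSO4 filter. Activity relative to control.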

Spinacia oleracea [6] = assay: Effect on uncoupled photosystem 2 of spinach leaves chloroplast assessed as inhibition of electron transport from water to 2,6-dichlorophenol indophenol at 250 uM relative to control; in short: as §2
Spinacia oleracea [7] = assay: Effect on uncoupled photosystem 2 of spinach chloroplast assessed as inhibition of electron transport rate of water to silicomolybdate at 300 uM relative to control
In short: (§3)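 Intact thylakoids from market spinach leaves, stored dark 1 h at 0 °C. Uncoupled medium: 100 mM sorbitol, 5 mM MgCl2, 10 mM KCl, 15 mM tricine pH 8.0, 0.5 mM KCN, 300 µM ferricyanide, 1 µM DBMIB, 100 µM DCPIP, 6 mM NH4Cl, plus 200 µM SiMo and 10 µM DCMU. O2 evolution by Clark electrode under filtered actinic light for 2 min. Activity expressed relative to control.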

Spinacia oleracea [8] = assay: Effect on uncoupled photosystem 2 of spinach leaves chloroplast assessed as inhibition of electron transport from diphenylcarbazide to 2,6-dichlorophenol indophenol at 100 uM relative to control
In short: (§4)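 Tris-treated (0.8 M, pH 8.0) spinach thylakoids in uncoupled medium with 200 µM DPC, 100 µM DCPIP, 1 µM DBMIB and 6 mM NH4Cl. DCPIP reduction followed spectrophotometrically. Activity expressed relative to control.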

Spinacia oleracea [9] = assay: Effect on uncoupled photosystem 2 of spinach chloroplast assessed as inhibition of electron transport rate of water to silicomolybdate at 150 uM relative to control; in short: as §3
Spinacia oleracea [10] = assay: Effect on uncoupled photosystem 2 of spinach leaves chloroplast assessed as inhibition of electron transport from water to 2,6-dichlorophenol indophenol at 50 uM relative to control; in short: as §2
[11] = Inhibition of light-dependent proton uptake in spinach leaves chloroplast; type: functional, Spinacia oleracea; conditions: read-out: I50
In short: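 Light-driven proton uptake recorded as a pH rise from 8.0 to 8.1 with a combination microelectrode on an expanded-scale potentiometer. Medium: 100 mM sorbitol, 5 mM MgCl2, 10 mM KCl, 1 mM tricine pH 8.0, 0.05 mM MV. Compounds at 50–300 µM. I50 read from the plot of percent activity against concentration.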

Spinacia oleracea [12] = assay: Effect on uncoupled photosystem 2 of spinach leaves chloroplast assessed as inhibition of electron transport from diphenylcarbazide to 2,6-dichlorophenol indophenol at 200 uM relative to control; in short: as §4
Spinacia oleracea [13] = assay: Effect on uncoupled photosystem 2 of spinach leaves chloroplast assessed as inhibition of electron transport from water to 2,6-dichlorophenol indophenol at 300 uM relative to control; in short: as §2
Spinacia oleracea [14] = assay: Effect on uncoupled photosystem 2 of spinach leaves chloroplast assessed as inhibition of electron transport from water to 2,6-dichlorophenol indophenol at 200 uM relative to control; in short: as §2
Spinacia oleracea [15] = assay: Inhibition of photophosphorylation in spinach leaves chloroplast assessed as inhibition of noncyclic electron transport from water to methyl viologen in uncoupled condition; type: functional
In short: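 Water→0.05 mM MV O2 uptake measured with a Clark electrode in basal medium (15 mM tricine pH 8.0, 0.5 mM KCN) plus 6 mM NH4Cl as uncoupler, with 2 min actinic illumination. Compounds at 50–300 µM. I50 from the percent-activity versus concentration plot.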

Spinacia oleracea [16] = assay: Effect on uncoupled photosystem 2 of spinach leaves chloroplast assessed as inhibition of electron transport from diphenylcarbazide to 2,6-dichlorophenol indophenol at 50 uM relative to control; in short: as §4
Spinacia oleracea [17] = assay: Effect on uncoupled photosystem 2 of spinach leaves chloroplast assessed as inhibition of electron transport from diphenylcarbazide to 2,6-dichlorophenol indophenol at 300 uM relative to control; in short: as §4
Spinacia oleracea [18] = assay: Effect on uncoupled photosystem 2 of spinach chloroplast assessed as inhibition of electron transport rate of water to silicomolybdate at 250 uM relative to control; in short: as §3
Spinacia oleracea [19] = assay: Effect on uncoupled photosystem 2 of spinach chloroplast assessed as inhibition of electron transport rate of water to silicomolybdate at 200 uM relative to control; in short: as §3
Spinacia oleracea [20] = assay: Effect on uncoupled photosystem 2 of spinach leaves chloroplast assessed as inhibition of electron transport from water to 2,6-dichlorophenol indophenol at 100 uM relative to control; in short: as §2
[21] = Inhibition of photosynthetic phosphorylation from water to methyl viologen in spinach leaves chloroplast; type: functional, Spinacia oleracea; conditions: read-out: I50
In short: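 ATP synthesis determined titrimetrically by pH change, with 0.05 mM MV as Hill acceptor in 100 mM sorbitol, 5 mM MgCl2, 10 mM KCl, 1 mM tricine pH 8.0. Compounds at 50–300 µM; DCMU at 0.01–10.0 µM as reference. I50 extrapolated from the percent-activity versus concentration plot.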

Spinacia oleracea [22] = assay: Effect on uncoupled photosystem 2 of spinach chloroplast assessed as inhibition of electron transport rate of water to silicomolybdate at 50 uM relative to control; in short: as §3
Spinacia oleracea [23] = assay: Effect on uncoupled photosystem 2 of spinach chloroplast assessed as inhibition of electron transport rate of water to silicomolybdate at 100 uM relative to control; in short: as §3
Spinacia oleracea [24] = assay: Effect on uncoupled photosystem 2 of spinach leaves chloroplast assessed as inhibition of electron transport from diphenylcarbazide to 2,6-dichlorophenol indophenol at 250 uM relative to control; in short: as §4
Spinacia oleracea [25] = assay: Effect on uncoupled photosystem 2 of spinach leaves chloroplast assessed as inhibition of electron transport from diphenylcarbazide to 2,6-dichlorophenol indophenol at 150 uM relative to control; in short: as §4

Work on `COC(=O)c1c(C)cc(O)cc1O` [METHYL ORSELLINATE] yielded a pIC50 (Echinochloa crus-galli [1]) of 3.51, a pIC50 [2] of 3.44 and a pIC50 (Echinochloa crus-galli [3]) of 3.17. It also gave a pIC50 [4] of 3.54.

Compound `Cc1cc(O)cc(O)c1` [ORCINOL] has a pIC50 (Echinochloa crus-galli [1]) of 2.96, a pIC50 [2] of 2.77 and a pIC50 (Echinochloa crus-galli [3]) of under 2.09. For the same compound, the pIC50 [4] was 3.00.

`COc1cc(C)c2c(=O)c3c(O)cc(OC)cc3oc2c1` [LICHEXANTHONE] gave a pIC50 (Echinochloa crus-galli [1]) of under 2.70, a pIC50 [2] of under 2.70 and a pIC50 (Echinochloa crus-galli [3]) of under 2.70. It also gave a pIC50 [4] of under 2.70.

`COC(=O)c1c(C)cc(O)c(C=O)c1O` [METHYL HAEMATOMMATE] gave a pIC50 (Echinochloa crus-galli [1]) of 4.54.

`Cc1cc(OC(=O)c2c(C)cc(OC(=O)c3c(C)cc(O)cc3O)cc2O)cc(O)c1C(=O)O` [GYROPHORIC ACID] gave an Activity (Spinacia oleracea [5]) of 31.3, an Activity (Spinacia oleracea [6]) of 4.1 and a pIC50 (Echinochloa crus-galli [1]) of 2.70. For the same compound, the Activity (Spinacia oleracea [7]) was “Active”, the Activity (Spinacia oleracea [8]) was 58.5 and the Activity (Spinacia oleracea [9]) was 62.5. The Activity (Spinacia oleracea [10]) was 72.1, the pIC50 [11] was 4.22 and the Activity (Spinacia oleracea [12]) was 33.8. The Activity (Spinacia oleracea [13]) was “Active”, the Activity (Spinacia oleracea [14]) was 16.8 and the Activity (Spinacia oleracea [15]) was “Active”. It also gave an Activity (Spinacia oleracea [16]) of 84.3, a pIC50 [2] of 2.70 and an Activity (Spinacia oleracea [17]) of 17.9. The Activity (Spinacia oleracea [18]) was “Active”, the Activity (Spinacia oleracea [19]) was 41 and the Activity (Spinacia oleracea [20]) was 49.7. It also gave a pIC50 (Echinochloa crus-galli [3]) of 2.70, a pIC50 [21] of 4.06 and an Activity (Spinacia oleracea [22]) of 93.4. For the same compound, the Activity (Spinacia oleracea [23]) was 79.9, the Activity (Spinacia oleracea [24]) was 29.9 and the Activity (Spinacia oleracea [25]) was 40.3. It also gave a pIC50 [4] of 2.70.

With `Cc1cc(O)cc(OC(=O)c2c(C)cc(O)cc2O)c1` [LECANORIN] the Activity (Spinacia oleracea [5]) was 15.7, the Activity (Spinacia oleracea [6]) was “Active” and the pIC50 (Echinochloa crus-galli [1]) was 3.74. The Activity (Spinacia oleracea [7]) was “Active”, the Activity (Spinacia oleracea [8]) was 86.9 and the Activity (Spinacia oleracea [9]) was 8.4. The Activity (Spinacia oleracea [10]) was 64.3, the pIC50 [11] was 3.85 and the Activity (Spinacia oleracea [12]) was 96. The Activity (Spinacia oleracea [13]) was “Active”, the Activity (Spinacia oleracea [14]) was “Active” and the Activity (Spinacia oleracea [15]) was “Active”. The Activity (Spinacia oleracea [16]) was 93.6, the pIC50 [2] was 3.12 and the Activity (Spinacia oleracea [17]) was 135. The Activity (Spinacia oleracea [18]) was “Active”, the Activity (Spinacia oleracea [19]) was “Active” and the Activity (Spinacia oleracea [20]) was 37.5. For the same compound, the pIC50 (Echinochloa crus-galli [3]) was 3.15, the pIC50 [21] was 3.87 and the Activity (Spinacia oleracea [22]) was 59.1. For the same compound, the Activity (Spinacia oleracea [23]) was 25, the Activity (Spinacia oleracea [24]) was 112 and the Activity (Spinacia oleracea [25]) was 88.9. For the same compound, the pIC50 [4] was 3.24.

`COC(=O)c1c(C)cc(O)c(C)c1O` [ATRARIC ACID] showed a pIC50 (Echinochloa crus-galli [1]) of 3.21, a pIC50 [2] of 3.12 and a pIC50 (Echinochloa crus-galli [3]) of 2.96. The pIC50 [4] was 3.49.

`CN(C)C(=O)Nc1ccc(Cl)c(Cl)c1` [DCMU] showed a pIC50 [21] of 6.85.

`O=C(O)COc1ccc(Cl)cc1Cl` [2,4-DICHLOROPHENOXYACETIC ACID] showed a pIC50 (Echinochloa crus-galli [1]) of under 3.64, a pIC50 [2] of 3.06 and a pIC50 (Echinochloa crus-galli [3]) of under 3.64.
